{"data": "Published values from different studies"}
{"Compound": "COC(=O)c1cc(-c2cccc(NC(=O)Nc3ccc(C)cc3)c2)on1", "organism": "Acinetobacter baumannii", "assay": "microbial growth, broth dilution", "system": "BAA1605", "endpoint": "MIC", "result": "> 64 µg/mL"}
{"Compound": "C=C1CC[C@H](O)C/C1=C/C=C1\\CCC[C@]2(C)[C@@H]([C@H](C)CCCC(C)C)CC[C@@H]12", "organism": "Hepatitis C virus", "assay": "viral replication, inhibitor, luciferase", "system": "BM4-5, GETYPE1B", "conditions": "5 days, replicon", "endpoint": "EC50", "result": "3.8 µM"}
{"Compound": "CSc1ccc(/C=C/c2cc(/C=C3\\Sc4ccccc4N3CCCN3CCCC3)c3ccccc3[n+]2C)cc1.[I-]", "organism": "Acinetobacter baumannii", "assay": "microbial growth, broth dilution", "system": "ATCC19606", "conditions": "drug-resistant strain", "endpoint": "MIC", "result": "64 µg/mL"}
{"Compound": "COC(=O)c1cc(-c2cccc(NC(=O)Nc3c(C)cccc3C)c2)on1", "organism": "Acinetobacter baumannii", "assay": "microbial growth, broth dilution", "system": "BAA1605", "endpoint": "MIC", "result": "> 64 µg/mL"}
{"Compound": "Cc1c(NN=C(C#N)C2=NC(=O)CS2)c(=O)n(-c2ccccc2)n1C", "organism": "Acinetobacter baumannii", "assay": "microbial killing, broth dilution", "endpoint": "MBC", "result": "0.25 µg/mL"}
{"Compound": "CC1CCCC2(C1)SC(C)C(=O)N2NC(=O)c1[nH]c2ccc(Cl)cc2c1-c1ccccc1 (stereo not shown)", "organism": "Enterovirus B", "assay": "viral replication, inhibitor", "system": "Vero, B4", "endpoint": "EC50", "result": "> 100 µM"}
{"Compound": "C=C[C@@H]1C[C@]1(NC(=O)[C@@H]1C[C@@H]2CN1C(=O)[C@H](C(C)(C)C)NC(=O)O[C@@H]1C[C@H]1CCCCCc1nc3ccc(OC)cc3nc1O2)C(=O)NS(=O)(=O)C1CC1", "organism": "Hepatitis C virus", "assay": "viral replication, inhibitor, luciferase", "system": "Huh-7, GETYPE1B", "conditions": "96 h, replicon", "endpoint": "IC50", "result": "0.0466 µM"}
{"Compound": "COC(=O)c1cc(-c2cccc(NC(=O)Nc3ccc(Cl)cc3)c2)on1", "organism": "Acinetobacter baumannii", "assay": "microbial growth, broth dilution", "system": "BAA1605", "endpoint": "MIC", "result": "> 64 µg/mL"}
{"Compound": "CCC1CCC2(CC1)SCC(=O)N2NC(=O)c1[nH]c2ccc(Cl)cc2c1-c1ccccc1 (stereo not shown)", "organism": "Enterovirus B", "assay": "viral replication, inhibitor", "system": "Vero, B4", "endpoint": "EC50", "result": "> 100 µM"}
{"Compound": "C[n+]1c(/C=C/c2c[nH]c3ccccc23)cc(/C=C2\\Sc3ccccc3N2CCCN2CCOCC2)c2ccccc21.[I-]", "organism": "Acinetobacter baumannii", "assay": "microbial growth, broth dilution", "system": "ATCC19606", "conditions": "drug-resistant strain", "endpoint": "MIC", "result": "> 64 µg/mL"}
{"Compound": "COC(=O)N[C@H](C(=O)N1CCC[C@H]1c1ncc(-c2ccc(-c3cnc([C@@H]4CCCN4C(=O)[C@@H](NC(=O)OC)C(C)C)[nH]3)cc2)[nH]1)C(C)C", "organism": "Hepatitis C virus", "assay": "viral replication, inhibitor", "system": "Huh-7, GETYPE1B", "conditions": "replicon", "endpoint": "EC90", "result": "> 0.001 µM"}
{"Compound": "CC1CCC2(CC1)SC(C)C(=O)N2NC(=O)c1[nH]c2ccc(Cl)cc2c1-c1ccccc1 (stereo not shown)", "organism": "Enterovirus B", "assay": "viral replication, inhibitor", "system": "Vero, B4", "endpoint": "EC50", "result": "> 100 µM"}
{"Compound": "COc1nc(N)nc2c1ncn2[C@@H]1O[C@H](COP(=O)(N[C@@H](C)C(=O)OCC(C)(C)C)Oc2cccc3ccccc23)[C@@H](O)[C@@]1(C)O (stereo partly shown)", "organism": "Hepatitis C virus", "assay": "viral replication, inhibitor", "system": "GETYPE1A", "conditions": "96 h, replicon", "endpoint": "EC90", "result": "0.004 µM"}
{"Compound": "COC(=O)c1cc(-c2cccc(NC(=S)Nc3ccc(C)cc3)c2)on1", "organism": "Acinetobacter baumannii", "assay": "microbial growth, broth dilution", "system": "BAA1605", "endpoint": "MIC", "result": "> 64 µg/mL"}
{"Compound": "CCC1CCC2(CC1)SC(C)C(=O)N2NC(=O)c1[nH]c2ccc(Cl)cc2c1-c1ccccc1 (stereo not shown)", "organism": "Enterovirus B", "assay": "viral replication, inhibitor", "system": "Vero, B4", "endpoint": "EC50", "result": "> 100 µM"}
{"Compound": "COC(=O)c1cc(-c2cccc(NC(=O)Nc3ccc(F)c(F)c3)c2)on1", "organism": "Acinetobacter baumannii", "assay": "microbial growth, broth dilution", "system": "BAA1605", "endpoint": "MIC", "result": "> 64 µg/mL"}
{"Compound": "CC1(C)S[C@@H]2[C@H](NC(=O)[C@H](N)c3ccccc3)C(=O)N2[C@H]1C(=O)O", "organism": "Acinetobacter baumannii", "assay": "microbial growth, broth dilution", "system": "ATCC19606", "conditions": "drug-resistant strain", "endpoint": "MIC", "result": "64 µg/mL"}
{"Compound": "C=C1/C(=C\\C=C2/CCC[C@]3(C)[C@@H]([C@H](C)CCCC(C)(C)O)CC[C@@H]23)C[C@@H](O)C[C@@H]1O", "organism": "Hepatitis C virus", "assay": "viral replication, inhibitor, luciferase", "system": "GETYPE2A", "conditions": "5 days, replicon", "endpoint": "EC50", "result": "4.71 µM"}
{"Compound": "C[n+]1c(/C=C/c2ccc(O)cc2)cc(/C=C2\\Sc3ccccc3N2CCCN2CCOCC2)c2ccccc21.[I-]", "organism": "Acinetobacter baumannii", "assay": "microbial growth, broth dilution", "system": "ATCC19606", "conditions": "drug-resistant strain", "endpoint": "MIC", "result": "> 64 µg/mL"}
{"Compound": "C=C1CC[C@H](O)C/C1=C/C=C1\\CCC[C@]2(C)[C@@H]([C@H](C)/C=C/[C@H](C)C(C)C)CC[C@@H]12", "organism": "Hepatitis C virus", "assay": "viral replication, inhibitor, luciferase", "system": "GETYPE2A", "conditions": "72 h, replicon", "endpoint": "EC50", "result": "14.2 µM"}
{"Compound": "O=C(NN1C(=O)CSC12CCC(c1ccccc1)CC2)c1[nH]c2ccc(Cl)cc2c1-c1ccccc1 (stereo not shown)", "organism": "Enterovirus B", "assay": "viral replication, inhibitor", "system": "Vero, B4", "endpoint": "EC50", "result": "> 100 µM"}
{"Compound": "COC(=O)c1cc(-c2cccc(NC(=S)Nc3ccc(OC)cc3)c2)on1", "organism": "Acinetobacter baumannii", "assay": "microbial growth, broth dilution", "system": "BAA1605", "endpoint": "MIC", "result": "> 64 µg/mL"}
{"Compound": "CCCC1CCC2(CC1)SC(C)C(=O)N2NC(=O)c1[nH]c2ccc(Cl)cc2c1-c1ccccc1 (stereo not shown)", "organism": "Enterovirus B", "assay": "viral replication, inhibitor", "system": "Vero, B4", "endpoint": "EC50", "result": "> 100 µM"}
{"Compound": "CCCCCCNC(=S)Nc1cccc(-c2cc(C(=O)OC)no2)c1", "organism": "Acinetobacter baumannii", "assay": "microbial growth, broth dilution", "system": "BAA1605", "endpoint": "MIC", "result": "> 64 µg/mL"}
{"Compound": "CC1CC(C)(C)CC2(C1)SCC(=O)N2NC(=O)c1[nH]c2ccc(Cl)cc2c1-c1ccccc1 (stereo not shown)", "organism": "Enterovirus B", "assay": "viral replication, inhibitor", "system": "Vero, B4", "endpoint": "EC50", "result": "> 100 µM"}
{"Compound": "COC(=O)c1cc(-c2cccc(NC(=O)Nc3cccc(F)c3)c2)on1", "organism": "Acinetobacter baumannii", "assay": "microbial growth, broth dilution", "system": "BAA1605", "endpoint": "MIC", "result": "> 64 µg/mL"}
{"Compound": "CCCC1CCC2(CC1)SCC(=O)N2NC(=O)c1[nH]c2ccc(Cl)cc2c1-c1ccccc1 (stereo not shown)", "organism": "Enterovirus B", "assay": "viral replication, inhibitor", "system": "Vero, B4", "endpoint": "EC50", "result": "> 100 µM"}
{"Compound": "CO[C@H]1/C=C/O[C@@]2(C)Oc3c(C)c(O)c4c(O)c(c(/C=N/N5CCN(C)CC5)c(O)c4c3C2=O)NC(=O)/C(C)=C\\C=C\\[C@H](C)[C@H](O)[C@@H](C)[C@@H](O)[C@@H](C)[C@H](OC(C)=O)[C@@H]1C", "organism": "Acinetobacter baumannii", "assay": "microbial growth, broth dilution", "system": "ATCC19606", "conditions": "drug-resistant strain", "endpoint": "MIC", "result": "1 µg/mL"}
